Compound activity as filed in PubChem.
Shown are actives, neighbours in structure and some others; about 0.9% of the full set was active somewhere.
MT1-MMP act inh – MT1-MMP (human) activation inhibition; AID 651647; HT1080 RFP-PRO-GFP cells, GFP/RFP ratio fluorescence, overnight; percent of plate control window, DMSO zero; 0.061% of 360,000 active; GFP/RFP ratio change, % at 20 µM;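 active = GFP/RFP ratio change of at least 30% with cell ATP level not reduced by more than half and red fluorescence within 50% of control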
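Material – HT1080 RFP-PRO-GFP cells · Control set – DMSO wells and RFP-L50D-GFP cells · Incubation – overnight cell settling, then overnight compound exposure, 37 °C, 5% CO2 · Compound dosing – single-point 20 µM compound, 1% DMSO · Read-out – GFP/RFP fluorescence ratio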
SKN-1 block – blocks SKN-1 activity in C. elegans; AID 624304; C. elegans VP596 Pgst-4::GFP/RFP ratio, acrylamide-induced, 24 h; inhibition, % at 21.8 µM; 0.49% of 360,000 active;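 active = interference check ratio from 0.5 to 1.5 plus GFP to RFP signal ratio inhibition reaching or exceeding a fixed threshold, cut at about 30% in these data, passing the limit was not always enough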
DAGLB inhibitor – diacylglycerol lipase beta (human) inhibition; Q8NCG7; HEK293T DAGLB membrane lysate, EnzChek fluorogenic substrate; inhibition, % at 5.17 µM; 0.059% of 340,000 active; AID 504411; in the data active = inhibition above about 34%;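 note: 0% = enzyme with vehicle and 100% = wells lacking enzyme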
PolyA inhibitor – yeast polyadenylation inhibition; S. cerevisiae SKY197-pL101 polyadenylation reporter, beta-gal luminescence; efflux-impaired pdr1/pdr3 knockout yeast; score 100 = 6 SD above DMSO; activity score, % at 12 µM; 0.02% of 300,000 active;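 active = lowest replicate activity score at least 50, where 100 means six control SD above control mean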;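 note: yeast exposed to compound for 9 h at 30 °C; higher score means more reporter readthrough which indicates perturbed polyadenylation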
DDE Tn7 FP inh – DD(E)-Tn7 binding inhibition, primary FP screen; AID 720508; FP displacement of FITC-Tn7 peptide from fibrin DD(E); 0% = median of compound wells per plate; 0.13% of 370,000 active; inhibition, % at 8.3 µM; P02675;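 active = inhibition above the mean of compounds falling within the control limits plus 3 SD of them, cut at about 14% in these data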;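 note: 0% = plate median of compound wells and 100% = 10 µM Aha-Tn7 peptide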
Target sequence (P02675 whole entry, looked up): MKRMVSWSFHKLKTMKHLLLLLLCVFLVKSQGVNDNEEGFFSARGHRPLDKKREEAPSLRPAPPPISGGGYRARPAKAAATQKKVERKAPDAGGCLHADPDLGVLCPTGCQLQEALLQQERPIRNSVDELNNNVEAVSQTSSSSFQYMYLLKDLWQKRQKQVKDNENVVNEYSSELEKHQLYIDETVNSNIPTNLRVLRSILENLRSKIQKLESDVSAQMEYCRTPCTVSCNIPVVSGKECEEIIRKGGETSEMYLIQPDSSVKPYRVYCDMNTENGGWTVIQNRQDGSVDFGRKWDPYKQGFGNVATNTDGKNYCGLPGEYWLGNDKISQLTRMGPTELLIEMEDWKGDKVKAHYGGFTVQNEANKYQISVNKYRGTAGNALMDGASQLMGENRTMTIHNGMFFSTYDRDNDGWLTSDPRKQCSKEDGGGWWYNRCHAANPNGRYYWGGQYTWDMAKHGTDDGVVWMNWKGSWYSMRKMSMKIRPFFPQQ
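Also added: labelled Tn7 tracer, 0.1 µM; Assay system: human fibrin DD(E) protein; Amount: 2 µM fibrin DD(E); Schedule: 10 min compound pre-incubation, 3 h probe incubation at room temperature; Repeats: one replicate per compound; Read-out basis: percent inhibition; Measured by: fluorescence polarization of the labelled Tn7 tracer.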
DDE Tn6 FP inh – disrupts Tn6 cyclic peptide binding to fibrin D-Dimer-E complex; inhibition, % at 8.3 µM; Fibrin DD(E) TRITC-Tn6 fluorescence polarization displacement; AID 720509; P02675; 0.21% of 370,000 active;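 active = inhibition above a per-campaign cutoff: mean of compounds within control limits plus 3 SD, cut at about 15% in these data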;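 note: 0% = median of all compound wells on the plate and 100% = blocking peptide control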
Tn7 DDE conf – confirmation of inhibitors of Tn7 binding to human fibrin DD(E); FP displacement of TRITC-Tn7 peptide from DD(E); 0% set at plate's compound-well median; 5% of 460 active; inhibition, % at 8.3 µM; shares compounds with DDE Tn7 FP inh; AID 720628;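 active = inhibition above the campaign cutoff, the mean of compounds within control limits plus 3 SD, cut at about 14% in these data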;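 note: 100% = median FP of high control wells holding Aha-Tn7 inhibitor peptide; displacers lower polarization since freed probe rises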
DDE Tn7 FP ctr – counter-screen hit for Tn7 peptide-fibrin DD(E) binding disruption. shares compounds with DDE Tn7 FP inh. TRITC-Tn7 probe displacement, fluorescence polarization. inhibition, % at 8.3 µM. 3% of 460 active;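 active = inhibition above the cutoff, the mean of compounds lying between the control bounds plus 3 SD of those compounds, cut at about 17% in these data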;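 note: 0% = median of compound sample wells and 100% = excess unlabeled Aha-Tn7 peptide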
Numbers without * were called inactive.

What do the screens show for `CCC(C)[C@H](NC(=O)N1CCC(C)CC1)C(=O)O` (some centres undefined)?
MT1-MMP act inh: 1.8; SKN-1 block: -2.6; DAGLB inhibitor: 1.9; PolyA inhibitor: 24.5; DDE Tn7 FP inh: 14.3*; DDE Tn6 FP inh: 8.1; Tn7 DDE conf: -3.1; DDE Tn7 FP ctr: -7.8

What do the screens show for `CC1(C)c2[nH]c3ccccc3c2C[C@@H]2C(=O)N(Cc3ccc(F)cc3)C(=O)N21`?
MT1-MMP act inh: 6.5; SKN-1 block: 12.0; DAGLB inhibitor: 0.1; PolyA inhibitor: -18.2; DDE Tn7 FP inh: 16.8*; DDE Tn6 FP inh: 3.3; Tn7 DDE conf: 13.3; DDE Tn7 FP ctr: 8.8

Results for COc1ccccc1NC(=O)COC(=O)c1cnc(C)cn1 ?
MT1-MMP act inh: 3.3; SKN-1 block: 2.0; DAGLB inhibitor: 1.7; PolyA inhibitor: 10.5; DDE Tn7 FP inh: 7.0; DDE Tn6 FP inh: 3.1

Results for COc1ccccc1N(CC(=O)NCCSCc1ccccc1)S(C)(=O)=O ?
MT1-MMP act inh: 4.0; SKN-1 block: 16.4; DAGLB inhibitor: -1.9; PolyA inhibitor: 11.0; DDE Tn7 FP inh: 14.1*; DDE Tn6 FP inh: 2.4; Tn7 DDE conf: -1.7; DDE Tn7 FP ctr: -4.6

Results for N#Cc1ccc(Cl)cc1NC(=O)COC(=O)c1cccc(S(=O)(=O)N2CCOCC2)c1 ?
MT1-MMP act inh: 3.2; SKN-1 block: 3.0; DAGLB inhibitor: -3.7; DDE Tn7 FP inh: 13.8*; DDE Tn6 FP inh: 4.3; Tn7 DDE conf: 5.8; DDE Tn7 FP ctr: -4.5

How did COc1ccc(NC(=O)/C(C#N)=C/c2cc(C)n(-c3ccc(N4CCOCC4)c([N+](=O)[O-])c3)c2C)cc1 do in these assays?
MT1-MMP act inh: 22.4; SKN-1 block: 9.2; DAGLB inhibitor: 0.8; PolyA inhibitor: -16.0; DDE Tn7 FP inh: -8.6; DDE Tn6 FP inh: -0.7

Results for Oc1ccc(N=Nc2n[nH]c(-c3ccccc3)n2)cc1 ?
MT1-MMP act inh: 3.8; SKN-1 block: 2.0; DAGLB inhibitor: 5.2; PolyA inhibitor: 12.7; DDE Tn7 FP inh: 8.5; DDE Tn6 FP inh: -5.8

Results for Clc1ccc2nc(CNc3nc(N4CCOCC4)nc4c3ncn4-c3ccsc3)[nH]c2c1 ?
DDE Tn7 FP inh: 4.2; DDE Tn6 FP inh: -7.7

Results for O=C(NCCCc1ccccc1)c1ccc(Br)o1 ?
MT1-MMP act inh: -4.2; SKN-1 block: 4.8; DAGLB inhibitor: 0.2; PolyA inhibitor: 17.0; DDE Tn7 FP inh: 5.8; DDE Tn6 FP inh: -1.5

How did c1ccc(Cc2ccc(OCCCNC3CCCC3)cc2)cc1 do in these assays?
PolyA inhibitor: -12.2

How did CCCN(CC1CC1)c1c2c(nc3ncnn13)CCCC2 do in these assays?
DDE Tn7 FP inh: -1.3; DDE Tn6 FP inh: -0.5

What do the screens show for `O=C(OCc1ccccc1)[C@H](Cc1ccccc1)NC(=O)[C@@H]1CC=C[C@@H]2CCN(CCc3ccccc3)C(=O)[C@@H]21`?
DDE Tn7 FP inh: 1.5; DDE Tn6 FP inh: -5.5

How did CC1CCC2(CCC(=O)N2CCCOC(=O)Nc2cccc(C(F)(F)F)c2)CC1 (centres undefined) do in these assays?
DDE Tn7 FP inh: -6.1; DDE Tn6 FP inh: 10.3

What do the screens show for `O=C1CCC/C(=N/NC(=O)c2sc3ccccc3c2Cl)C1`?
MT1-MMP act inh: -136.0; SKN-1 block: -0.4; DAGLB inhibitor: -13.8; PolyA inhibitor: 5.7; DDE Tn7 FP inh: 43.9*; DDE Tn6 FP inh: -1.6; Tn7 DDE conf: -4.7; DDE Tn7 FP ctr: -5.3

What do the screens show for `O=C(c1ccccc1)c1ccc2c(c1)OCCOCCOCCOCCO2`?
MT1-MMP act inh: -0.6; SKN-1 block: 0.5; DAGLB inhibitor: 0.7; PolyA inhibitor: 2.0; DDE Tn7 FP inh: 14.2*; DDE Tn6 FP inh: 10.1; Tn7 DDE conf: -2.3; DDE Tn7 FP ctr: -5.5
